This is an account of results in ChEMBL document CHEMBL4385611, “Difluoromethylene at the γ-Lactam α-Position Improves 11-Deoxy-8-aza-PGE1 Series EP4 Receptor Binding and Activity: 11-Deoxy-10,10-difluoro-8-aza-PGE1 Analog (KMN-159) as a Potent EP4 Agonist” (J Med Chem, 2019).

The target in data set [1] is Prostaglandin E2 receptor EP2 subtype (Homo sapiens, UniProt P43116). As to the kind of experiment: Agonist activity at human EP2 receptor expressed in HEK293T/17 cells assessed as increase in GalphaS-mediated CREB activation at 10 uM measured after 6 to 24 hrs by SEAP reporter gene-based chemiluminescence assay relative to control. The format is functional, cell-based.
Chain of Prostaglandin E2 receptor EP2 subtype (P43116 whole entry): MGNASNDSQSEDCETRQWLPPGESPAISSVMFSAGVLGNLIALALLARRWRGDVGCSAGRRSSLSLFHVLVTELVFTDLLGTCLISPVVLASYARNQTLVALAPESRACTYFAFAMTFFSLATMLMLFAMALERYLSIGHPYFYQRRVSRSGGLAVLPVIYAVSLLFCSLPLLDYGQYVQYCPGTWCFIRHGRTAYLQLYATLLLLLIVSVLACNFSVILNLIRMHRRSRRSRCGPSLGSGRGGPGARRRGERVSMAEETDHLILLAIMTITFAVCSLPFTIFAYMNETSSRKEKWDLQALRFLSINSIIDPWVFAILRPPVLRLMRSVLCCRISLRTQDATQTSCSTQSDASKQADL

The nature of data set [2]: Apparent permeability across apical to basolateral side in MDCK-MDR1 cells 120 mins by LC-MS/MS analysis. The format is ADME, cell-based, Canis lupus familiaris. The note with it: dog.
Data set [3] is described as follows: Chemical stability of the compound assessed as drug recovery under Co-60 gamma irradiation condition. The data set is classed as physicochemical. Summed up:
(§1)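 Compound solution in PBS, pH 7.4, held at 4 °C, tested as plain aqueous solution and after autoclaving. A separate sample was exposed to Co-60 gamma irradiation. Read-out is percent of compound recovered.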

Data set [4] is described as follows: Chemical stability in PBS buffer at pH 7.4 assessed as compound recovery at 4 degC. The format is physicochemical. The method in brief: as §1
Data set [5] can be described thus: Efflux ratio of apparent permeability across basolateral to apical over apical to basolateral side in MDCK-MDR1 cells. The data set is classed as ADME, cell-based, Canis lupus familiaris. The note with it: dog.
Data set [6] is described as follows: Apparent permeability across apical to basolateral side in MDCK-MDR1 cells assessed as drug recovery. The data set is classed as ADME, cell-based, Canis lupus familiaris. The note with it: dog, read-out: Drug recovery.
Data set [7] in a line: Chemical stability in PBS buffer at pH 7.4 assessed as compound recovery at 4 degC under autoclave condition. The format is physicochemical. The method in brief: as §1
A short description of data set [8]: Apparent permeability across basolateral to apical side in MDCK-MDR1 cells assessed as drug recovery. The format is ADME, cell-based, Canis lupus familiaris. The note with it: dog, read-out: Drug recovery.
Data set [9] can be described thus: Apparent permeability across basolateral to apical side in MDCK-MDR1 cells 120 mins by LC-MS/MS analysis. The data set is classed as ADME, cell-based, Canis lupus familiaris. The note with it: dog.

Each structure is given as a SMILES string.

Take `CCC#CC[C@H](C)[C@H](O)/C=C/[C@H]1CCC(=O)N1CCCCCCC(=O)O`: the Activity in [1] is less than 50%.
`CCC#CC[C@H](C)[C@H](O)/C=C/[C@H]1CC(F)(F)C(=O)N1CCCCCCC(=O)O`: the Papp A→B at 2 h in [2] came to 0.59 ×10⁻⁶ cm/s. Further, the Drug recovery is 95% in data set [3], 100% in data set [4] and 100% in [7]. The efflux ratio in data set [5] was determined as 20. Besides, the recovery in data set [6] stood at 84%; in data set [8], 93%. In addition, the Papp B→A at 2 h in data set [9] is 11.8 ×10⁻⁶ cm/s.

For orientation: Papp A→B means how fast a substance crosses the layer from the apical side. Broadly, the efflux ratio is the permeability from basolateral to apical divided by that in the opposite direction, in the common usage. One may read the Papp B→A as the apparent permeability from the basolateral to the apical side of a cell layer.
